{
  "source": "ChEMBL document CHEMBL6071171",
  "about": "“Molecular Mechanisms of Methamphetamine-Induced Addiction via TAAR1 Activation” (J Med Chem, 2024)",
  "assay_type_in_all_cases": "cell-based",
  "key": {"[1]": {"system": "T1, Trace amine-associated receptor 1 (Homo sapiens), Q96RJ0 [D103A]", "T1 sequence (whole entry)": "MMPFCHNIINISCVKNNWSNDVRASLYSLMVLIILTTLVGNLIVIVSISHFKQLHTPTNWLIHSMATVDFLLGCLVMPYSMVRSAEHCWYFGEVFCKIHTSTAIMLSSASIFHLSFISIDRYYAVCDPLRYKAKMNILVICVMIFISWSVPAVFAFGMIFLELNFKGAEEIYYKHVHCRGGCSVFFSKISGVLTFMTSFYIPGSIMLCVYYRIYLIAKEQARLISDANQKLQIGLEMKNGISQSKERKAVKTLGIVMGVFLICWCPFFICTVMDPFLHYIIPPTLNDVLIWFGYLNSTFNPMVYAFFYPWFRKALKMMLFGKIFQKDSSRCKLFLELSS", "test": "Agonist activity against TAAR1 D103A mutant (unknown origin) expressed in HEK293 cells assessed as increase in cAMP accumulation incubated for 30 mins by HTRF assay", "procedure,_shortened": "(§1)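 HEK293 cells harvested 48 h after transfection with plasmid at 1 μg mL–1; 8000 cells per well incubated 30 min at 37 °C with agonist over 10–4 to 10–10 M. cAMP read by HTRF (d2-cAMP plus Eu-cryptate antibody, 1 h room temperature; excitation 330 nm, emission 620/665 nm). pEC50 and Emax from dose–response curves; mean ± s.e.m. of three independent experiments, each in technical triplicate.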"}, "[2]": {"system": "T2, Trace amine-associated receptor 1 (Homo sapiens), Q96RJ0 [Y294A]", "T2 sequence (whole entry)": "T1 sequence (whole entry) with A103D, Y294A", "test": "Agonist activity against TAAR1 Y294A mutant (unknown origin) expressed in HEK293 cells assessed as increase in cAMP accumulation incubated for 30 mins by HTRF assay", "procedure,_shortened": "as §1"}, "[3]": {"system": "T3, Trace amine-associated receptor 1 (Homo sapiens), Q96RJ0 [I104A]", "T3 sequence (whole entry)": "T1 sequence (whole entry) with A103D, I104A", "test": "Agonist activity against TAAR1 I104A mutant (unknown origin) expressed in HEK293 cells assessed as increase in cAMP accumulation incubated for 30 mins by HTRF assay", "procedure,_shortened": "as §1"}, "[4]": {"system": "T4, Trace amine-associated receptor 1 (Homo sapiens), Q96RJ0 [F186A]", "T4 sequence (whole entry)": "T1 sequence (whole entry) with A103D, F186A", "test": "Agonist activity against TAAR1 F186A mutant (unknown origin) expressed in HEK293 cells assessed as increase in cAMP accumulation incubated for 30 mins by HTRF assay", "procedure,_shortened": "as §1"}, "[5]": {"system": "T5, Trace amine-associated receptor 1 (Homo sapiens), Q96RJ0 [W264A]", "T5 sequence (whole entry)": "T1 sequence (whole entry) with A103D, W264A", "test": "Agonist activity against TAAR1 W264A mutant (unknown origin) expressed in HEK293 cells assessed as increase in cAMP accumulation incubated for 30 mins by HTRF assay", "procedure,_shortened": "as §1"}, "[6]": {"system": "T6, Trace amine-associated receptor 1 (Homo sapiens), Q96RJ0 [F267A]", "T6 sequence (whole entry)": "T1 sequence (whole entry) with A103D, F267A", "test": "Agonist activity against TAAR1 F267A mutant (unknown origin) expressed in HEK293 cells assessed as increase in cAMP accumulation incubated for 30 mins by HTRF assay", "procedure,_shortened": "as §1"}, "[7]": {"system": "T7, Trace amine-associated receptor 1 (Homo sapiens), Q96RJ0 [G293A]", "T7 sequence (whole entry)": "T1 sequence (whole entry) with A103D, G293A", "test": "Agonist activity against TAAR1 G293A mutant (unknown origin) expressed in HEK293 cells assessed as increase in cAMP accumulation incubated for 30 mins by HTRF assay", "procedure,_shortened": "as §1"}, "[8]": {"system": "T8, Trace amine-associated receptor 1 (Homo sapiens), Q96RJ0 [F268A]", "T8 sequence (whole entry)": "T1 sequence (whole entry) with A103D, F268A", "test": "Agonist activity against TAAR1 F268A mutant (unknown origin) expressed in HEK293 cells assessed as increase in cAMP accumulation incubated for 30 mins by HTRF assay", "conditions": "filed as agonist", "procedure,_shortened": "as §1"}, "[9]": {"system": "T9, Trace amine-associated receptor 1 (Homo sapiens), Q96RJ0 [V184A]", "T9 sequence (whole entry)": "T1 sequence (whole entry) with A103D, V184A", "test": "Agonist activity against TAAR1 V184A mutant (unknown origin) expressed in HEK293 cells assessed as increase in cAMP accumulation incubated for 30 mins by HTRF assay", "procedure,_shortened": "as §1"}, "[10]": {"system": "T10, Trace amine-associated receptor 1 (Homo sapiens), Q96RJ0 [I290A]", "T10 sequence (whole entry)": "T1 sequence (whole entry) with A103D, I290A", "test": "Agonist activity against TAAR1 I290A mutant (unknown origin) expressed in HEK293 cells assessed as fold increase in cAMP accumulation incubated for 30 mins by HTRF assay relative to control", "conditions": "filed as agonist"}, "[11]": {"system": "T11, Trace amine-associated receptor 1 (Homo sapiens), Q96RJ0 [F195A]", "T11 sequence (whole entry)": "T1 sequence (whole entry) with A103D, F185A", "test": "Agonist activity against TAAR1 F195A mutant (unknown origin) expressed in HEK293 cells assessed as increase in cAMP accumulation incubated for 30 mins by HTRF assay", "procedure,_shortened": "as §1"}},
  "note": "Numbering of substitutions follows the chain as printed. Active and inactive are the calls of the source. No cut-off for these calls is given here.",
  "data": [
    {"smiles": "CN[C@@H](C)Cc1ccccc1", "values": [
      {"measurement": "Activity", "setting": "[1]", "value": "inactive"},
      {"measurement": "Activity", "setting": "[2]", "value": "inactive"},
      {"measurement": "Activity", "setting": "[3]", "value": "inactive"},
      {"measurement": "Activity", "setting": "[4]", "value": "inactive"},
      {"measurement": "Activity", "setting": "[5]", "value": "inactive"},
      {"measurement": "Activity", "setting": "[6]", "value": "inactive"},
      {"measurement": "Activity", "setting": "[7]", "value": "inactive"},
      {"measurement": "Activity", "setting": "[8]", "value": "Active"},
      {"measurement": "Activity", "setting": "[9]; filed as agonist", "value": "Active"},
      {"measurement": "fold change (FC)", "setting": "[10]", "value": 6},
      {"measurement": "Activity", "setting": "[11]", "value": "inactive"}
    ]},
    {"smiles": "NCCc1ccccc1", "values": [
      {"measurement": "Activity", "setting": "[4]", "value": "inactive"},
      {"measurement": "Activity", "setting": "[8]", "value": "Active"},
      {"measurement": "Activity", "setting": "[9]", "value": "inactive"}
    ]}
  ]
}
